The format of data set [1] is in vivo, mice. The method in brief: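 Whole blood was taken 1 to 48 h after a single oral gavage (6.63 mg/kg in corn oil). Hydroxylated metabolites were methylated, and all analytes were run by GC with 63Ni-µECD on an SPB-1 column (60 m × 250 µm × 0.25 µm). The oven ran from 100 °C to 280 °C; injector was 280 °C, detector 300 °C, helium 1.0 mL/min. A PCB congener internal standard served as volume corrector.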

The format of data set [2] is in vivo, mice. A digest of the protocol:
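Blood extracts were dried under nitrogen. Headspace was sampled by SPME with a 100 µm PDMS fiber for 60 min at 60 °C, then desorbed in the injector for 5 min. Atropisomers were separated by GC-µECD with injector and detector at 250 °C and helium at 3.0 mL/min. The parent was measured on Chirasil-Dex at all time points from 1 to 48 h. Hydroxylated metabolites were measured at 5 h only, on Chirasil-Dex or CycloSil-B columns. Enantiomeric fractions were reported, n = 3–6.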
The source holds these as a separate data set.

The conditions of data set [3]: prior study, 30 mg/kg body weight, cited from earlier work.
Another data set deals with mice. The data set is described as follows: Daily animal welfare-assessments of exposed mice. In kind it is in vivo. Particulars: 6.63 mg/kg body weight in corn oil by oral gavage, up to 48 h. A digest of the protocol:
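Male and female mice (8 weeks ± 2 days) with liver-specific cpr deletion and congenic wild-type mice were housed at 22 ± 2 °C on a 12 h light-dark cycle with diet and water ad libitum. They were randomised to a single gavage of test compound (6.63 mg/kg; 18.4 µmol/kg) in corn oil (10 mL/kg) or to corn oil alone. Lab personnel assessed welfare daily.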

The mark [4] stands for this setting: 5 h time point, all four exposure groups (M-KO, M-WT, F-KO, F-WT).
The mark [5] stands for this setting: 5 h time point, all exposure groups.

Where two headings read alike, the source gives them in different places.

Consider `Oc1c(Cl)cc(Cl)c(-c2c(Cl)ccc(Cl)c2Cl)c1Cl` [3–150, 2,2′,3′,4,6,6′-Hexachlorobiphenyl-3-ol], for which the “Detection in whole blood” value in data set [1] (setting [4]) is “detected”.
As for `Oc1c(O)c(Cl)c(-c2c(Cl)ccc(Cl)c2Cl)c(Cl)c1Cl` [4,5–136, 4,5-dihydroxy-2,2′,3,3′,6,6′-hexachlorobiphenyl], in data set [1] (setting [4]), the “Detection in whole blood” value is on record as “detected”.
The same measure, in the same setting: with `Oc1cc(Cl)c(-c2c(Cl)ccc(Cl)c2Cl)c(Cl)c1Cl` [4–136, 2,2′,3,3′,6,6′-hexachlorobiphenyl-4-ol] the entry was “detected”.
In the case of `Oc1cc(Cl)c(Cl)c(-c2c(Cl)ccc(Cl)c2Cl)c1Cl` [5–136, 2,2′,3,3′,6,6′-hexachlorobiphenyl-5-ol], the “Detection in whole blood” value in data set [1] (setting [4]) is “detected”.
Regarding `Oc1cc(Cl)c(Cl)c(-c2c(Cl)ccc(Cl)c2Cl)c1Cl` [E1-5–136], in data set [2] (setting [5]), the “Atropisomeric enrichment in whole blood” value is on record as “enriched”.
Still for that read-out and setting: with `Oc1cc(Cl)c(-c2c(Cl)ccc(Cl)c2Cl)c(Cl)c1Cl` [E2-4–136] the entry was “enriched”.
`Clc1ccc(Cl)c(-c2c(Cl)ccc(Cl)c2Cl)c1Cl` [E2-(+)-PCB 136]: the “Atropisomeric enrichment in whole blood” value in data set [2] (all samples, 1 to 48 h, male and female KO and WT mice) was “enriched”.
For `Clc1ccc(Cl)c(-c2c(Cl)ccc(Cl)c2Cl)c1Cl` [PCB 136, 2,2’,3,3’,6,6’-hexachlorobiphenyl], the “Enantiomeric fraction (EF) of PCB 136” value in data set [3] (F-WT mice) is 0.63 ± 0.06; in data set [3] (M-WT mice (so in the source)), 0.66 ± 0.03. Also, the “Detection in whole blood” value in data set [1] (all time points investigated (1 to 48 h), oral racemic PCB 136 6.63 mg/kg) is “detected”. For the same compound, the “Adverse outcomes in daily animal welfare-assessments” value in the data set on mice is reported as “no adverse outcomes were observed”.
